Results: publication PMC4459094 (FEBS Open Bio, 2015)

Assays:
hMIP = conditions: continuous activity assay with fluorogenic substrate Abz-GFSPFRQ-EDDnp; cited from earlier work
[1] = target: T1, recombinant human mitochondrial intermediate peptidase (hMIP) (Homo sapiens, UniProt Q99797); assay: Hydrolysis of FRET peptides by hMIP in solution; format: biochemical; conditions: analogue without the P8 and P5 versus Abz-FRSGQPLQNKVQLQ-EDDnp
T1 sequence (Q99797 36-713): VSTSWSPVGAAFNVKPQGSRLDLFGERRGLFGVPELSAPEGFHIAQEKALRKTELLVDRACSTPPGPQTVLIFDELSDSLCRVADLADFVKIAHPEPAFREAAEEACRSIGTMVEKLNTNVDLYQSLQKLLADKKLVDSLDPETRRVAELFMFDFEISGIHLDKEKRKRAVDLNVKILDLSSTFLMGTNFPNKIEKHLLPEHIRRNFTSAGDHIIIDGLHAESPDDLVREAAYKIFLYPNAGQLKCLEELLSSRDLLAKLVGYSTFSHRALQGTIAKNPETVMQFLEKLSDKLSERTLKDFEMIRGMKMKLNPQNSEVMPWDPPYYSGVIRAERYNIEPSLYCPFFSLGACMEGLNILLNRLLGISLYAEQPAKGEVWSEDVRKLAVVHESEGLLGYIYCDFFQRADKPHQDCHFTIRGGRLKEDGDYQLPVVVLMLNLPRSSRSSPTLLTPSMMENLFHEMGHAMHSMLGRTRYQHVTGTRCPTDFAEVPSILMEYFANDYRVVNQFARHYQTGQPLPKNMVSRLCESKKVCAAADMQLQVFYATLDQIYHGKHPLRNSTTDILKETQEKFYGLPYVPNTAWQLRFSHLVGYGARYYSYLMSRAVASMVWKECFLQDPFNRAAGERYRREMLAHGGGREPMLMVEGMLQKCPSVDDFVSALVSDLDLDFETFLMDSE
Outline: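 Recombinant human MIP with an N-terminal His6 tag replacing the mitochondrial signal sequence, expressed in E. coli BL21(DE3)pLysS and purified by Ni-affinity then anion-exchange chromatography. Abz/EDDnp FRET peptide hydrolysis was followed fluorometrically (ex 320, em 420 nm). Rates were converted to moles per second using standard peptide fluorescence before and after total hydrolysis, with under 10% substrate consumed. kcat, KM and kcat/KM are given as means ± SD.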

Compound | inhibition of hMIP (hMIP) | fold lower specificity constant than Abz-FRSGQPLQNKVQLQ-EDDnp [1] [fold]
C[C@H](CS)C(=O)N1CCC[C@H]1C(=O)O [captopril] | small level of inhibition | 
O=C(O)CNC(=O)C(CS)Cc1ccccc1 (stereo not drawn) [thiorphan] | small level of inhibition | 
Abz-QPLQNKVQ-EDDnp [Abz-QPLQ↓NKVQ-EDDnp] |  | 7
